A short description of data set [1]: Aggregation / stability of probes in solvents. The format is physicochemical.
A short description of data set [2]: Absorption and fluorescence spectroscopy, quantum yield, TCSPC lifetime, TRES. The settings on record: for λem: 720 nm excitation; for τ (fluorescence lifetime): TCSPC, 773 nm excitation, 820 nm detection; for Φ (quantum yield): relative to ICG in DMSO. It is filed as physicochemical.
Data set [3] deals with subcutaneous 4T1luc tumors. Kind of data set: Whole-body planar fluorescence reflectance imaging. It is filed as in vivo, mouse (male NCR nude). Particulars: 24 hours post-injection, i.v., subcutaneous 4T1luc tumor. The gist of the method:
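Tumours were 2×10^5 4T1luc cells s.c. in the right shoulder; n=3. Mice received i.v. 100 μl small-molecule probe (20 μM, 20% DMSO/water) or 150 μL nanoparticles. Planar NIR reflectance images (755±35 nm excitation, 830 nm emission, 60 s) were taken at 1, 4 and 24 h, with white-light/X-ray reference. Organs were then imaged ex vivo. ROI mean intensities were compared by Student's t-test (α = 0.05).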

For data set [4], the system named is intradermal 4T1luc tumors in mouse ears. Nature of the data set: High resolution noninvasive NIR imaging of intradermal ear tumors. Particulars: post-injection. The format is in vivo, mouse (female balb/c). The gist of the method: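 4T1luc cells (1×10^4) were implanted intradermally in each ear; n=3. From day 3, isoflurane-anaesthetised mice had glycerin-coated ears imaged at 800 nm (0.02 mm/pixel). Nanoparticles (0.10 mL, 4×10^13 particles/mL) or small-molecule probe (0.02 mL, 20 μM, 20% DMSO/water) were given i.v. by tail vein. Imaging was pre-, immediately post-, 4 h and 24 h post-injection, repeated days 8 and 15. Background-subtracted tumour ROI intensity was normalised to injected dose from vessel ROIs.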

Where [5] appears, read: 20% DMSO/water, room temperature.

Take `CC1(C)C(/C=C/C=C/C=C/C=C2/N(CCC(=O)O)c3ccc4ccccc4c3C2(C)C)=[N+](CCC(=O)[O-])c2ccc3ccccc3c21` [cypate]: in data set [1] (aqueous solutions), the aggregation entry is “form non-emissive aggregates”. Further, in data set [2] (DMSO, room temperature), the “ε × 10^-3” value came to 224 M^-1 cm^-1, the λabs is 790 nm and the λem came out at 817 nm. For the same molecule, in data set [2] (DMSO), the “τ (fluorescence lifetime)” value is listed as 0.97 ns and the “Φ (quantum yield)” value is 0.12.
As to cypate-cRGDfK, the “In vivo tumor contrast” value in data set [3] is 1.32 +/- 0.13. Besides, the stability in solvent entry in data set [1] (20% DMSO/water) is “stable”. The “time of peak tumor-to-normal contrast” value in data set [4] was determined as 4 h. In data set [2] (setting [5]), this molecule gave a λabs of 790 nm and a λem of 804 nm. Besides, in data set [2] (20% DMSO/water), the “τ (fluorescence lifetime)” value turned out to be 0.24 ns and the “Φ (quantum yield)” value was 0.036.

The record behind these values is publication PMC2914325 (Nanomedicine (London, England), 2010).
